Test results published in ChEMBL document CHEMBL1772969, “Synthesis, structure-activity relationship, and antimalarial activity of ureas and thioureas of 15-membered azalides” (J Med Chem, 2011).
≈ marks a conversion by molar mass, not a printed value. Calls of active or inactive are those of the source. The rule behind the calls is not given here.

Tests used:
Plasmodium berghei [1] = test: Antiplasmodial activity against Plasmodium berghei KBG-173 infected in sc dosed mouse administered bid for 3 days; format: functional
Summary of the method: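 Male mice (24-30 g) were infected ip with 5 × 10⁶ P. berghei KBG-173-infected erythrocytes. Drug suspended in palm/peanut oil was given sc twice daily on days 3-5 post-infection at 160, 40 or 10 mg/kg per dose, 0.01 mL/g, in groups of 4-5. Blood films were taken day 6, then biweekly to day 31. Mice smear-negative on day 31 were counted cured. CD50 is the daily dose curing 50%.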

Plasmodium berghei [2] = test: Antiplasmodial activity against Plasmodium berghei KBG-173 infected in mouse assessed as mouse without parasitemia at 60 mg/kg, sc bid for 3 days measured on day 31; format: functional, organism-based; design: dose 60 mg/kg
Summary of the method: (§1)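 P. berghei KBG-173: 5 × 10⁶ infected erythrocytes injected intraperitoneally into male mice (24–30 g); parasitemia 1.0–3.7% by day 3. Oil suspension given subcutaneously twice daily at 160, 40 or 10 mg/kg on days 3–5 postinfection (totals 960/240/60 mg/kg); 4–5 mice per group. Blood films on day 6, then biweekly to day 31; film-negative on day 31 counted as cured.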

Plasmodium falciparum [3] = test: Antimalarial activity against multidrug-resistant Plasmodium falciparum TM91C235 after 48 hrs by [3H]hypoxanthine incorporation assay; format: functional, organism-based
Summary of the method: (§2)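 [3H]hypoxanthine incorporation assay (Desjardins method, Milhous modification) with 48 h drug exposure. Compounds and controls were 2-fold diluted across 11 concentrations. IC50 was fitted by nonlinear logistic dose-response. Values are averaged where multiple results were generated, with relative errors usually <30%.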

Plasmodium falciparum [4] = test: Antimalarial activity against chloroquine-sensitive Plasmodium falciparum D6 after 48 hrs by [3H]hypoxanthine incorporation assay; format: functional, organism-based; summary of the method: as §2
Plasmodium falciparum [5] = test: Antimalarial activity against chloroquine/pyrimethamine-resistant Plasmodium falciparum W2 after 48 hrs by [3H]hypoxanthine incorporation assay; format: functional, organism-based; summary of the method: as §2
THP-1 = test: Cytotoxicity against human THP1 cells after 1 to 4 hrs by MTS assay; format: cell-based
Summary of the method: (§3)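 HepG2 and THP-1 cells grown in RPMI 1640 with 10% FBS at 37 °C, 5% CO₂, and passaged twice weekly. Compounds applied as continuous exposure. Viability read by MTS reagent, 1–4 h incubation, absorbance at 490 nm; IC₅₀ derived.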

HepG2 = test: Cytotoxicity against human HepG2 cells after 1 to 4 hrs by MTS assay; format: cell-based; summary of the method: as §3
[6] = Half life in human liver microsomes at 1 uM by LCMS analysis; format: ADME, Microsome
Summary of the method: (§4)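 Compound at 1 μM final with 0.5 mg/mL pooled human or mouse liver microsomes, 1.3 mM NADP, 3.3 mM MgCl₂, 0.1 M PBS pH 7.4. Reaction started with 1 U/mL G6PD, shaken at 37 °C. Aliquots quenched with cold acetonitrile at 0, 10, 20, 30 and 60 min and quantified by LCMS. t₁/₂ taken from log plot of total ion chromatogram area remaining.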

[7] = Half life in mouse liver microsomes at 1 uM by LCMS analysis; format: ADME, Microsome; summary of the method: as §4
[8] = Apparent volume of distribution during terminal phase in Sprague-Dawley rat at 10 mg/kg, iv and 30 mg/kg, po; format: ADME, organism-based; settings: in vivo, read-out: Vz/F
Summary of the method: (§5)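 Male Sprague-Dawley rats (250–300 g), crossover design. Dosed 10 mg/kg iv, then 2-day washout, then 30 mg/kg oral (free base equivalent), formulated in 1%/20% Encapsin (w/v) and saline. Blood sampled up to 24 h and analysed by LC-MS/MS. Clearance and terminal-phase Vd based on blood concentration.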

[9] = Blood clearance in Sprague-Dawley rat at 10 mg/kg, iv and 30 mg/kg, po; format: ADME, organism-based; settings: whole blood; summary of the method: as §5
[10] = Half life in Sprague-Dawley rat at 10 mg/kg, iv and 30 mg/kg, po; format: ADME, organism-based; settings: in vivo; summary of the method: as §5
[11] = Oral bioavailability in Sprague-Dawley rat at 30 mg/kg; format: ADME, organism-based; settings: in vivo; summary of the method: as §5
Plasmodium berghei [12] = test: Antiplasmodial activity against Plasmodium berghei KBG-173 infected in mouse assessed as mouse without parasitemia at 240 mg/kg, sc bid for 3 days measured on day 31; format: functional, organism-based; design: dose 240 mg/kg; summary of the method: as §1
Plasmodium berghei [13] = test: Antiplasmodial activity against Plasmodium berghei KBG-173 infected in mouse assessed as mouse without parasitemia at 960 mg/kg, sc bid for 3 days measured on day 31; format: functional, organism-based; design: dose 960 mg/kg; summary of the method: as §1
Plasmodium falciparum [14] = test: Ratio of compound IC50 to Azithromycin IC50 for Plasmodium falciparum; format: functional
Plasmodium falciparum [15] = test: Antimalarial activity against Plasmodium falciparum after 68 hrs; format: functional, organism-based

SMILES	CD50 (Plasmodium berghei [1]) [mg/kg]	Activity (Plasmodium berghei [2])	IC50 (Plasmodium falciparum [3]) [µM]	IC50 (Plasmodium falciparum [4]) [µM]	IC50 (Plasmodium falciparum [5]) [µM]	IC50 (THP-1) [µM]	IC50 (HepG2) [µM]	half-life at 1 µM [6] [h]	half-life at 1 µM [7] [h]	Vd/F [8] [L/kg]	clearance [9] [L/h/kg]	half-life [10] [h]	bioavailability [11] [%]	Activity (Plasmodium berghei [12])	Activity (Plasmodium berghei [13])	Ratio IC50 (Plasmodium falciparum [14])	IC50 (Plasmodium falciparum [15]) [mg/L]
CC[C@H]1OC(=O)[C@H](C)[C@@H](O[C@H]2C[C@@](C)(OC)[C@@H](O)[C@H](C)O2)[C@H](C)[C@@H](O[C@@H]2O[C@H](C)C[C@H](N(C)C)[C@H]2O)[C@](C)(O)C[C@@H](C)CN(CCCNC(=S)NCCCc2ccccc2)[C@H](C)[C@@H](O)[C@]1(C)O	780	inactive	0.082	0.107	0.085	15	22	> 2	> 2	2.6	0.138	13.4	1.3				
CC[C@H]1OC(=O)[C@H](C)[C@@H](O[C@H]2C[C@@](C)(OC)[C@@H](O)[C@H](C)O2)[C@H](C)[C@@H](O[C@@H]2O[C@H](C)C[C@H](N(C)C)[C@H]2O)[C@](C)(O)C[C@@H](C)CN(CCCN(CCC#N)C(=S)NCCCc2ccccc2)[C@H](C)[C@@H](O)[C@]1(C)O	800	inactive	0.062	0.179	0.088	5	9	> 2	> 2	31.7	1.47	15.2	21	inactive			
CC[C@H]1OC(=O)[C@H](C)[C@@H](O[C@H]2C[C@@](C)(OC)[C@@H](O)[C@H](C)O2)[C@H](C)[C@@H](O[C@@H]2O[C@H](C)C[C@H](N(C)C)[C@H]2O)[C@](C)(O)C[C@@H](C)CN(CCCN(CCC#N)C(=O)Nc2ccc(Cl)cc2Cl)[C@H](C)[C@@H](O)[C@]1(C)O	420		0.123	0.229	0.199	15	22	> 2	> 2	23.3	0.462	41.5	18.4		Active		
CC[C@H]1OC(=O)[C@H](C)[C@@H](O[C@H]2C[C@@](C)(OC)[C@@H](O)[C@H](C)O2)[C@H](C)[C@@H](O[C@@H]2O[C@H](C)C[C@H](N(C)C)[C@H]2O)[C@](C)(O)C[C@@H](C)CN(C)[C@H](C)[C@@H](O)[C@]1(C)O [AZITHROMYCIN]	50		2.11	1.04	2.29	> 50	> 50	> 2	> 2	20	0.66	24	33	Active	Active	88	0.5 (≈ 0.668 µM)
CC[C@H]1OC(=O)[C@H](C)[C@@H](O[C@H]2C[C@@](C)(OC)[C@@H](O)[C@H](C)O2)[C@H](C)[C@@H](O[C@@H]2O[C@H](C)C[C@H](N(C)C)[C@H]2O)[C@](C)(O)C[C@@H](C)CN(CCCNC(=O)NC(C)c2cccc3ccccc23)[C@H](C)[C@@H](O)[C@]1(C)O (stereo partly specified)	397.5		0.107	0.292	0.106	46	> 50	> 2	> 2					inactive	Active		
CC[C@H]1OC(=O)[C@H](C)[C@@H](O[C@H]2C[C@@](C)(OC)[C@@H](O)[C@H](C)O2)[C@H](C)[C@@H](O[C@@H]2O[C@H](C)C[C@H](N(C)C)[C@H]2O)[C@](C)(O)C[C@@H](C)CN(CCCN(CCC#N)C(=S)NCCc2ccccc2)[C@H](C)[C@@H](O)[C@]1(C)O	>960	inactive	0.048	0.088	0.051	6	13	1.72	> 2						inactive		
